TbMetRS inhib = blocks T. brucei methionyl-tRNA synthetase activity; 0.4% of 360,000 active; inhibition, % at 11.9 µM; purified T. brucei MetRS, ATP depletion, Kinase-Glo luminescence; AID 624268;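 active means inhibition above a per-plate cutoff of the control wells' mean inhibition plus 3 SD, cut at about 5.5% in these data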
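Material: parasite MetRS enzyme / Replication: singlicate, one well per compound / Signal: luminescence of leftover ATP / Schedule: 2 h aminoacylation at 25 °C after 15 min preincubation / Medium: HEPES-MgCl2-KCl buffer plus DTT, spermine, BSA, pyrophosphatase / Doses: 11.9 µM single point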
PLCg1 inh = blocks human PLC-gamma1 enzyme activity; AID 720700; P19174; purified PLC-gamma1, fluorogenic substrate, fluorescence; inhibition, % at 12.2 µM; 0.84% of 370,000 active; in the data active means inhibition above about 9.5%
PLCb3 inh = inhibitors of human phospholipase C beta3; Q01970; Purified PLC-beta3, fluorogenic substrate, fluorescence; inhibition, % at 12.2 µM; 0.18% of 370,000 active; AID 720704
DAGLB inh = blocks human DAGLB lipase activity; Q8NCG7; HEK293T DAGLB membrane lysate, EnzChek fluorogenic substrate; 0.059% of 340,000 active; AID 504411; inhibition, % at 5.17 µM; in the data active means inhibition above about 34%
sPLA2-III inh = Inhibits HGIII-sPLA2 liposome hydrolysis, primary screen. Q9NZ20. QFRET BODIPY PC-A2 liposome hydrolysis, fluorescence. inhibition, % at 12.2 µM. 0.56% of 370,000 active;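 active means inhibition above mean plus 3 SD of compounds lying within the high and low control bounds, cut at about 19% in these data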
Target sequence (Q9NZ20 whole entry, looked up): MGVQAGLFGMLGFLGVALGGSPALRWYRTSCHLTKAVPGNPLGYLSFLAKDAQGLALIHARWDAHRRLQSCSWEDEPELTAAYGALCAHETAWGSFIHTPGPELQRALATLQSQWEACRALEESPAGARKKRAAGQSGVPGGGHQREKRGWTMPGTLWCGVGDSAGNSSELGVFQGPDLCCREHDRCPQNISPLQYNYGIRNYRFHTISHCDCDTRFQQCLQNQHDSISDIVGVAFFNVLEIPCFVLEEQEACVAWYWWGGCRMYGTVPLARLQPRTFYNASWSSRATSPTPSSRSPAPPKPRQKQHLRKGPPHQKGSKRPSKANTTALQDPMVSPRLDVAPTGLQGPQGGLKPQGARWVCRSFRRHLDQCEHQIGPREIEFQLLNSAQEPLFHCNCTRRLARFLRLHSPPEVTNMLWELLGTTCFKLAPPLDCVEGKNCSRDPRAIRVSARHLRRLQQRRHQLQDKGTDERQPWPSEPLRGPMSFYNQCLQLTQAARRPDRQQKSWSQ
PLCg1 ctr = inhibits human PLC-gamma1 in PLC-beta3 counter-screen; shares compounds with PLCg1 inh; purified PLC-gamma1, fluorogenic substrate, fluorescence; inhibition, % at 12.3 µM; 3.1% of 3,300 active; AID 743258; in the data active means inhibition above about 9.5%
PLCb3 confirm = confirmation of human PLC-beta3 inhibitors; shares compounds with PLCg1 inh; purified PLC-beta3, fluorogenic substrate fluorescence; inhibition, % at 12.3 µM; 1% of 3,300 active
Numbers stand for hits; n = inactive; x = no result given. Most compounds without a hit are left out; they make up all but 1.9% or so of the library. Unless noted, no stated cut-off is given here; in the data, active means inhibition above about 11%; inactive means the rest.

SMILES	TbMetRS inhib	PLCg1 inh	PLCb3 inh	DAGLB inh	sPLA2-III inh	PLCg1 ctr	PLCb3 confirm
COC(=O)CSc1nnc(-c2ccc(NS(=O)(=O)c3ccc(C(C)(C)C)cc3)cc2)o1	x	n	n	x	n	x	x
CCCOc1ccc(/C=N\NC(=O)CCc2n[nH]c(=O)[nH]c2=O)cc1OC	n	11	13	n	n	n	n
O=C1NC(=O)/C(=C\c2ccc(Br)o2)S1	n	15	n	n	n	n	n
CN(CCc1ccccc1)C(=O)c1ccc(NC(=O)Cc2ccc(NC(=O)C3CCN(C(=O)C4CCCC4)CC3)cc2)cc1	n	10.3	n	n	n	n	n
COc1cc(C(=O)NCC2(N(C)C)CCCCC2)ccc1OCc1ccccc1	n	13	n	n	n	n	n
O=C(NC1CCCCC1)N1CCCC(c2nc(-c3cccs3)no2)C1 (stereo not given)	n	10	n	n	n	n	n
CC(C)(C)C(=O)OCc1cn(-c2ccccc2)nn1	n	11.3	n	n	n	n	n
CC(C)CNC(=O)C1(C)CCCCCN1C(=O)c1cc2ccccc2s1 (stereo not given)	n	13.9	n	x	n	n	n
CC[C@@H](CCC1CCCCC1)CN(c1ccccc1)S(C)(=O)=O	x	n	n	x	n	x	x
O=C(O)c1ccccc1/C=N/NC(=S)NC1CCCCC1	n	11	n	n	n	n	n
COc1ccc(CNCCS(=O)(=O)NCc2ccc(OC)cc2)cc1	n	13	n	n	n	n	n
Cc1ccc(-c2csc(NC(=S)NC(=O)c3ccco3)n2)cc1	n	n	n	n	n	x	x
CCC(=O)Nc1ccc(C(=O)NNC(=O)COc2cc(C)ccc2C)cc1	n	n	12.0	n	n	n	n
CN(C)S(=O)(=O)n1cc(/C=C(\NC(=O)c2ccccc2Cl)C(=O)NCCN2CCOCC2)c2ccccc21	n	12	n	n	n	n	n
Cc1ccc(S(=O)(=O)N(CC(=O)N/N=C/c2cccc(C)c2)c2cccc3cccnc23)cc1	n	11.0	n	n	n	n	n
O=C(Nc1ccccc1C(F)(F)F)OC1CC2CC1[C@H]1CCCCN1C2 (stereo not given in full)	x	n	n	x	n	x	x
CCCCn1c(C(C)NC(=O)COC)nc2ccccc21 (stereo not given)	n	10.1	n	n	n	n	n
O=C(C[n+]1cccc(CNC(=O)c2ccc(OC(F)F)cc2)c1)Nc1cccc(C(F)(F)F)c1	n	n	11.8	n	n	n	n
Cn1c(=O)oc2cc(S(=O)(=O)N3CCN(C(=O)C4CCCO4)CC3)ccc21 (stereo not given)	x	n	n	x	n	x	x
COc1ccccc1C/C(N)=N/O	n	n	11.3	n	n	n	n
CCCS(=O)(=O)NC(=O)C1(C)CCN(C(=O)c2cc(C)nn2C(C)(C)C)C1 (stereo not given)	n	9.8	n	x	n	n	n
COc1ccccc1CNc1ncccn1	n	9.7	n	n	n	n	n
Cc1nc(Nc2c(Cl)cccc2Cl)sc1C(=O)Nc1ccccc1	n	9.6	n	n	n	n	n
CCN(CC)C(=O)C(=O)c1ccn(-c2c(C)csc2C(=O)OC)c1	n	n	n	n	n	x	x
Cc1ccc(C(=O)C2CCN(CC(=O)N3CCCC3)CC2)cc1	x	n	n	x	n	x	x
SMILES	TbMetRS inhib	PLCg1 inh	PLCb3 inh	DAGLB inh	sPLA2-III inh	PLCg1 ctr	PLCb3 confirm
CCC(C)N(C(=O)c1oc(=O)c2ccccc2c1-c1ccc(C)cc1)C(C)CC (stereo not given)	x	n	n	x	n	x	x
Cc1cccc(NC2=CC(=O)CC(C)(C)C2)c1C	n	9.8	n	n	n	n	n
Cc1[nH]nc2c1C(c1ccc(Br)cc1)N(Cc1ccccc1)C2=O (stereo not given)	x	n	n	x	n	x	x
CCOc1ccc(CCNC(=O)c2cc3sccc3n2Cc2ccccc2)cc1OCC	x	n	n	x	n	x	x
CCC(C)NCCCOc1cc(Cl)ccc1Cl (stereo not given)	n	n	n	n	n	x	x
Cc1cc(=O)[nH]c(N/N=C/c2c(C)nn(-c3ccccc3)c2C)n1	n	n	n	n	n	x	x
Cc1ccc(NC(=O)[C@@H](Cc2ccccc2)NC(=O)[C@H]2O[C@@H](n3ccc(=O)[nH]c3=O)[C@H](O)[C@@H]2O)cc1C	x	n	n	x	n	x	x
COc1ccc(S(=O)(=O)N2CCCCC2)cc1C(=O)N1CCCC1	n	12	n	n	n	n	n
O=C1NC(=O)/C(=C/c2ccc(-c3cc(C(=O)O)ccc3Cl)o2)S1	n	n	n	n	n	x	x
CCOC(=O)c1c(C)nc2c(c1-c1cc(OC)c(OC)c(OC)c1)C(=O)c1ccccc1-2	n	12	n	n	n	n	n
Cc1ccc(N(CC(=O)NC2CCC(C)CC2)S(=O)(=O)c2cccnc2)cc1 (stereo not given)	n	n	12	n	n	n	n
CCN(CC)CCc1nc(-c2ccccc2)no1	n	11	n	n	n	n	n
CCC1Oc2ccccc2N(CC(=O)N2CCCC2)C1=O (stereo not given)	n	9.7	n	n	n	n	n
Cc1cc(C(=O)N2CCCC(C(=O)c3cccc4ccccc34)C2)nc(C)n1 (stereo not given)	n	10	n	n	n	n	n
O=C(COc1ccc(Cc2ccccc2)cc1)c1ccc(F)cc1	n	n	n	n	n	x	x
Cc1ncc(C[n+]2csc(CCOC(=O)C34CC5CC(CC(C5)C3)C4)c2C)c(N)n1	n	n	n	n	n	x	x
c1ccc(C[n+]2c(-c3ccccc3)csc2Nc2ccccc2)cc1	n	n	n	n	n	x	x
O=C(CSc1nnc(-c2ccccc2)n1-c1ccccc1)NN=C/C=C\c1ccccc1[N+](=O)[O-]	x	n	n	x	n	x	x
COc1ccc(S(=O)(=O)N2CCCC2)cc1C(=O)N1CCCCC1	n	n	n	n	n	x	x
CCn1c(=O)cc(N2CCN(c3cccc(C(F)(F)F)c3)CC2)[nH]c1=O	x	n	n	x	n	x	x
CCCC1CCC2(CCCN2CCOC(=O)Nc2ccccc2OC)CC1 (stereo not given)	x	n	n	x	n	x	x
COC(=O)c1c(-c2ccc(OC)cc2)c2c(c3c4cc(OC)ccc4n(S(=O)(=O)c4ccc(C)cc4)c13)C(=O)N(C)C2	x	n	n	x	n	x	x
COc1ccc(CN2CCN(C)CC2)cc1OCc1ccccc1	n	11	n	n	n	n	n
COc1ccc(C(=O)N2CCC(O)(c3ccc(Cl)cc3)CC2)cc1OC	n	n	n	n	n	x	x
